This is a sample that favours compounds with a hit; in the whole collection about 2.7% have one here.
E-sel inducer: E-selectin induction in HUVECs, primary screen, imaging, HUVEC, immunofluorescence imaging, single point; normalized: neutral wells 0, TNF-alpha wells 100; activation, % at 7.58 µM; 260,000 tested, 0.37% active; AID 686992, 2013;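 active means mean E-selectin-positive cell signal at least 10% of the positive control, reached in at least 60% of replicates, without over 20% cell loss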
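material = human umbilical vein endothelial cells (HUVEC), E-selectin induction | quantity = 3,000 cells/well | medium = EGM-2 growth medium on 0.1% gelatin-coated wells | technique = immunofluorescence imaging | read-out basis = % PE-positive cells | control set = TNF-alpha positive control, DMSO neutral control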
Env fusion inh: inhibitors of HIV-1 Env-driven cell-cell fusion, primary screen, HeLa-JRFL effector, CEM21 target cells, luciferase. inhibition, % at 12.3 µM. 360,000 tested, 1.1% active. AID 651610, 2012;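 active means mean replicate inhibition score of at least 50 and every replicate individually at or above 50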;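 further: 0% = plate neutral controls and 100% = maraviroc near 300 nM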
CFTR F508del cor: F508del CFTR correction, initial screen, CFBE line, single point. 350,000 tested, 0.36% active. CFBE cells, YFP halide quenching; stimulated with forskolin plus potentiator P3; % fluorescence drop versus neutral controls. activity (quench increase), % at 7.58 µM. AID 720511, 2013;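 active means mean added fluorescence quench of at least 8% versus neutral control, with both replicates also reaching 8%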;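 further: cells transiently co-express mutant CFTR-F508del with the halide-sensitive YFP; corrector assay measuring rescue of mutant channel to the surface after 24 h compound exposure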
FGF22 binding: binders of human FGF22 protein, primary screen, FGF22 synaptogenesis inhibitor project, biophysical, thermal shift, single point | recombinant FGF22 thermal shift, SYPRO orange fluorescence; percent of sucrose octasulfate shift, DMSO zero | activity (Tm shift, normalised), % at 9.99 µM | 340,000 tested, 1.5% active | AID 651658, 2012;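 active means mean Tm shift, scaled 0 neutral to 100 positive control, at about 1.3% or above, every replicate too, limit read from the data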
Target sequence (Q9HCT0 whole entry, looked up): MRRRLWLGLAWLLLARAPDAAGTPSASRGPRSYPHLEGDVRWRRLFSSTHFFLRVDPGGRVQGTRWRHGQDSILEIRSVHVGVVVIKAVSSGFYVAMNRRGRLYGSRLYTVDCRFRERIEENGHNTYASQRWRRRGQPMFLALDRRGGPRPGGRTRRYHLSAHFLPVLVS
S100A4 inh HTS: inhibitors of S100A4-myosin IIA peptide binding, primary screen, biochemical, fluorescence polarization, TAMRA-MyoIIA peptide. Protein S100-A4 (Homo sapiens), P26447. inhibition, % at 10.7 µM. 360,000 tested, 0.14% active;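 active means mean inhibition of at least 70% across replicates, with every replicate also reaching that level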
Target sequence (P26447 whole entry, looked up): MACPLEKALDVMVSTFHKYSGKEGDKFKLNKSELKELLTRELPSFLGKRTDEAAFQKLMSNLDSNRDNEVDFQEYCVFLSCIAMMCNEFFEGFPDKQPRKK
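Test system: S100A4 monomer protein. Medium: HEPES buffer with Ca2+, pH 7.2. Reagent: fluorescent myosin IIA peptide, 5 nM. Compound dosing: single-point compound testing. Timing: 5 min between mix addition and reading. Benchmarks: DMSO neutral and TFP positive wells.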
* hit, by the source's call; nt = not tested or not shown; [ ] = another dose, or the depositor's remark.

SMILES	E-sel inducer	Env fusion inh	CFTR F508del cor	FGF22 binding	S100A4 inh HTS
CCCN(CC(=O)Nc1ccccc1OC)C(=O)c1cc(S(=O)(=O)NCc2ccccc2)ccc1C	-0.5	35.0	-1.4	-0.1	-3.9
O=C(CCCCn1ccc(=O)[nH]c1=O)Nc1ccc(O)c(C(=O)O)c1	2.0	12.9	0.5	43.1*	0.6
O=c1cc(-c2ccccc2)nc2cc(-c3ccc(F)cc3)[nH]n12	nt	-0.7	-0.9	0.0	-3.0
O=C(c1cc(-c2ccc(Cl)cc2Cl)on1)N1CCCCCC1	-0.2	-88.3	-2.0	-0.5	-4.5
CN(C)CCCNC(=O)[C@H]1[C@H](CO)[C@H]2Cn3c(cccc3=O)[C@H]2N1C(=O)Nc1ccccc1	-0.2	nt	-2.1	-0.1	9.0
COc1cc(NC(=O)N2CCNC2=O)cc(C(=O)Nc2cccc(C(F)(F)F)c2)c1	2.0	-282.4	8.0*	0.1	7.5
Cc1ccc(S(=O)(=O)Nc2ccccc2C(=O)Nc2nc(-c3ccc(F)cc3)cs2)cc1	nt	56.0*	nt	0.8	-2.4
Cc1ccc(NS(=O)(=O)c2cccc(C(=O)NCC(c3cccs3)N(C)C)c2)cc1 (configuration not stated)	nt	-23.1	1.8	42.9*	1.9
COC(=O)c1c(NC(=O)CN2CCC3(O)CCCCC3C2c2ccc(OC)cc2OC)sc(C)c1C (configuration not stated)	0.2	66.1*	nt	-0.1	3.0
CO[C@@H]1CN(C)C(=O)c2ccc(NC(=O)c3ccc(F)cc3)cc2OC[C@@H](C)N(C(=O)CN(C)C)C[C@@H]1C	-0.2	nt	-2.7	nt	nt
O=C(C[C@H]1C[C@@H]2c3cc(NC(=O)C4CCOCC4)ccc3O[C@@H]2[C@H](CO)O1)NCc1ccccc1	-0.3	83.3*[16.7 µM]	2.2	-0.2	-2.8
Cc1cccc(NC(=S)N2CCC(c3nc4ccccc4o3)CC2)c1C	nt	nt	2.4	-0.5	-1.3
CC(=O)N1CC(=O)N2[C@H](CO)[C@@H](c3ccc(-c4ccncc4)cc3)[C@@H]2C1	-0.1	nt	-0.3	nt	-1.5
O=C(N(c1ccccn1)c1ccccn1)C12CC3CC(CC(Cl)(C3)C1)C2	nt	72.8*	-0.7	0.0	1.4
O=C(c1ccc2c(c1)OCO2)N1CC(=O)N2[C@@H](CO)[C@H](c3ccc(C#Cc4ccccc4)cc3)[C@@H]2C1	-0.6	nt	2.9	nt	114.3*
COc1ccc(CC(=O)Nc2ccccc2Oc2ccccc2)cc1	nt	29.7	0.6	43.2*	-4.5
O=C(C[C@@H]1CC[C@@H](NC(=O)Cc2ccccn2)[C@H](CO)O1)NCCc1ccncc1	0.1	-12.4[16.7 µM]	-1.5	nt	nt
COCC(=O)Nc1ccc2c(c1)C(=O)N(C)[C@@H]1CC[C@@H](CC(=O)NCc3ccccc3F)O[C@H]1CO2	0.0	12.0[16.7 µM]	-2.6	0.0	-5.3
COCC(=O)N(C)C[C@@H]1Oc2cc(C#Cc3ccccc3)ccc2S(=O)(=O)N([C@H](C)CO)C[C@H]1C	0.1	31.8[16.7 µM]	-3.0	1.1	-10.8
O=C1C2C3C=CC(CC3)C2C(=O)N1/N=C/c1ccco1 (configuration not stated)	nt	10.2	0.2	44.0*	-3.4
Cc1ccc(NC(=O)c2ccccc2Cl)cc1-n1cnnn1	nt	-19.7	2.3	43.6*	-2.1
Cc1ccc(S(=O)(=O)Nc2ccc3c(c2)C(=O)N([C@H](C)CO)C[C@@H](C)[C@H](CN(C)C(=O)NC2CCCCC2)O3)cc1	5.0	nt	-0.1	-0.1	8.9
CCOc1ccc(NCC(=O)N/N=C/C=C/c2ccccc2)cc1	-0.2	7.7	-4.3	-0.3	-4.4
Cc1ccc(S(=O)(=O)N2c3ccc(S(N)(=O)=O)cc3CC2C)cc1 (configuration not stated)	nt	-1.4	4.3	44.0*	-4.3
C[C@@H]1CN([C@@H](C)CO)C(=O)c2cc(C3=CCCCC3)cnc2O[C@@H]1CN(C)C(=O)c1cccnc1	-0.2	3.5[16.7 µM]	-0.7	-0.1	8.1
